Published values gathered from unrelated publications.
Compare with care: the assays were run in different laboratories.
Target: Serine/threonine-protein kinase ULK2 (ULK2, Homo sapiens, UniProt Q8IYT8)
Residues used in one study (Q8IYT8 1-1036): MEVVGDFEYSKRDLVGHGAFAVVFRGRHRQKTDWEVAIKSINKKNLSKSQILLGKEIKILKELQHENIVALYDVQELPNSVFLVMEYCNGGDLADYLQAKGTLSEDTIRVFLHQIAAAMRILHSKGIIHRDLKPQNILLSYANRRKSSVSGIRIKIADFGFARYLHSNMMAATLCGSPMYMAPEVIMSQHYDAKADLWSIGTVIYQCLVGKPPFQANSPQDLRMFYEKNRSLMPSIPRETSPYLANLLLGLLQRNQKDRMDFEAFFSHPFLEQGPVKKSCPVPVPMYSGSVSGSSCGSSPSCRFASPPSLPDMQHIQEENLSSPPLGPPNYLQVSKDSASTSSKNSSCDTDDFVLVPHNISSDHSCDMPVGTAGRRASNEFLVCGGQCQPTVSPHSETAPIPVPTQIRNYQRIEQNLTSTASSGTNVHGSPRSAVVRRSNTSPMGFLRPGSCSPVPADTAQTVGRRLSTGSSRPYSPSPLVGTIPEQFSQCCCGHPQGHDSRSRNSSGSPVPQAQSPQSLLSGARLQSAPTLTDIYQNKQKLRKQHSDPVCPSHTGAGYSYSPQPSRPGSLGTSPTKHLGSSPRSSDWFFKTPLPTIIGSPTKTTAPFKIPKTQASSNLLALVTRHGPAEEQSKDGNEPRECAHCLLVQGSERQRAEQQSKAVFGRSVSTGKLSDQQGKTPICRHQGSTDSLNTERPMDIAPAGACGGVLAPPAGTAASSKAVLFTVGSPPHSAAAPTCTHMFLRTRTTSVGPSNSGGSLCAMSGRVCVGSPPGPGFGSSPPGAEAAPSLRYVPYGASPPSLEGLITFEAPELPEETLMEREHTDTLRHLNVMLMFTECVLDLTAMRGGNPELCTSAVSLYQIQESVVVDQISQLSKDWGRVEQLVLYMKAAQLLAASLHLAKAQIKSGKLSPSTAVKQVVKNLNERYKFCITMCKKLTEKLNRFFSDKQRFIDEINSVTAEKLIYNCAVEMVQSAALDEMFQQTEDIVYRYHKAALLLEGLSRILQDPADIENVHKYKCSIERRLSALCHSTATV

Structure (SMILES) | observed | technique | concentration | remaining binding [%]
FC(F)(F)c1ccc2c(c1)nc(-c1cccnc1)n2C1CC1 | cell-free assay | competition with immobilised ligand | 1 µM | 100
Nc1ncc2c(n1)-c1c([nH]c3ccc(C#CC4CC4)cc13)CCCC2 | binding | competition with immobilised ligand | 1 µM | 100
COc1cnc(Nc2cccc(S(N)(=O)=O)c2)nc1N1CCN(c2ccccc2)C(=O)C1 | binding | competition with immobilised ligand | 1 µM | 51
O=C(c1ccc(Nc2nccc(-c3cc4ccccc4s3)n2)cc1)N1CCC(N2CCCC2)CC1 | binding | competition with immobilised ligand | 1 µM | 87
CN(C)c1nccc(-c2cnc3ncccn23)n1 | binding |  | 1 µM | 74
O=C(NS(=O)(=O)c1ccc(NCC2CCOCC2)c([N+](=O)[O-])c1)c1ccc(N2CCN(Cc3ccc(C(F)(F)F)cc3-c3ccc(Cl)cc3)CC2)cc1Oc1cnc2[nH]ccc2c1 | cell-free assay | competition with immobilised ligand | 1 µM | 100
COC(=O)Nc1nc2ccc(C(=O)c3ccccc3)cc2[nH]1 | cell-free assay | competition with immobilised ligand | 10 µM | 30
C[C@H]1CCN(c2nccc(-c3cnn4ncccc34)n2)C1 | binding |  | 1 µM | 63
O=C(c1ccc(Nc2ncc(Cl)c(-c3ccc(Cl)s3)n2)cc1)N1CCC(N2CCCC2)CC1 | binding | competition with immobilised ligand | 1 µM | 31
COc1ncc2cc3ccccc3nc2c1C#N | cell-free assay | competition with immobilised ligand | 5 µM | 100
C=CC(=O)N1CCC(C(=O)NCC(=O)N2CCN(c3nc(-c4cnc(N)nc4C(F)F)nc(N4CCOCC4)n3)CC2)CC1 | binding | competition with immobilised ligand | 1 µM | 96
CN(C)c1nccc(-c2cnn3ncccc23)n1 | binding |  | 1 µM | 100
CNC(=O)[C@@H]1CC[C@@H](n2c(-c3ccc4cnccc4c3)nc3ccc(C(=O)NCc4cccc(C(N)=O)c4)cc32)C1 | binding | competition with immobilised ligand | 1 µM | 100
CCC(=O)N[C@H]1CC[C@@H](C(=O)N(C)c2ccc(-c3nc4ccccc4o3)cc2)C1 | cell-free assay | competition with immobilised ligand | 1 µM | 75
Cc1cnc(Nc2ccc(C(=O)N3CCC(N4CCCC4)CC3)cc2)nc1-c1cc2ccccc2s1 | binding | competition with immobilised ligand | 1 µM | 12
CC1CCCN1c1nccc(-c2cnn3ncccc23)n1 (stereo not shown) | binding |  | 1 µM | 74
O=C(O)[C@H]1[C@H](Cn2nnc3ccccc3c2=O)CC[C@@H]1C(=O)c1ccc(OCCC2CCOCC2)cc1 | cell-free assay | competition with immobilised ligand | 1 µM | 100
C[C@@H](c1ccc(-n2cnc3c(N)ncnc32)cc1)N1CCc2nn(C)c(Cc3ccccc3)c2C1=O | binding | competition with immobilised ligand | 0.1 µM | 70
NS(=O)(=O)c1cc(NC(=O)C2(c3ccccc3Cl)CC2)ccc1Oc1cccc(Cl)c1 | cell-free assay | competition with immobilised ligand | 1 µM | 100
c1cnn2ncc(-c3ccnc(N4CCC45COC5)n3)c2c1 | binding |  | 1 µM | 59
COCCOc1nc(-c2ccc(Cl)nc2)nc2c1CN(C(=O)c1ncn3ccccc13)CC2 | cell-free assay | competition with immobilised ligand | 0.1 µM | 100
CN(CCCC(F)(F)F)c1nccc(-c2cnn3ncccc23)n1 | binding |  | 1 µM | 96
O=C(Nc1c[nH]nc1C(=O)NC1CCNCC1)c1cc(F)cc(F)c1 | binding | competition with immobilised ligand | 1 µM | 99
CNCc1ccccc1-c1csc([C@H](C)Nc2nc(C)nc3cc(OC)c(OC)cc23)c1 | cell-free assay | competition with immobilised ligand | 1 µM | 100
C[C@@H]1CN(c2ccc3ncc(-c4ccc5[nH]nc(C6CC6)c5c4)n3n2)C[C@H](C)O1 | binding | competition with immobilised ligand | 50 nM | 92
